Sampled rows, rich in hits. Any-hit rate of the full collection: about 0.89%.
HSV augment: increases HSV replication in cells. maximum fold increase. AID 1956. 220,000 compounds, 0.005% hits. HSV replication augmentation in cells, fold increase; in the data active = maximum fold increase above about 1.5; tested in PC3 cells
zVAD death inh: blocks zVAD induced death of L929 cells | 220,000 compounds, 0.38% hits | viability rescue, % at 10 µM | L929 zVAD necroptosis rescue, ATP luminescence, 24 h; with zVAD 60 µM | AID 1377;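 active = activation, scaled between plate controls, above about 75%, limit read from the data; inactive = activation under that limit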
MDM2 E3 inh: inhibitors of human Mdm2 E3 ubiquitin ligase; Q00987; cell-based MDM2 ubiquitination luciferase reporter, 2 h; 0 = plate control, 100 = twice control, blank-subtracted; signal enhancement, % at 5 µM; 210,000 compounds, 0.11% hits; AID 1230;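 active = signal enhancement of 30% or more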;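 note: luminescence tracks abundance of the self-degrading MDM2-luciferase fusion protein; higher signal means inhibition of MDM2 E3 ligase activity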
Target sequence (Q00987 whole entry, looked up, the tested form may be a part): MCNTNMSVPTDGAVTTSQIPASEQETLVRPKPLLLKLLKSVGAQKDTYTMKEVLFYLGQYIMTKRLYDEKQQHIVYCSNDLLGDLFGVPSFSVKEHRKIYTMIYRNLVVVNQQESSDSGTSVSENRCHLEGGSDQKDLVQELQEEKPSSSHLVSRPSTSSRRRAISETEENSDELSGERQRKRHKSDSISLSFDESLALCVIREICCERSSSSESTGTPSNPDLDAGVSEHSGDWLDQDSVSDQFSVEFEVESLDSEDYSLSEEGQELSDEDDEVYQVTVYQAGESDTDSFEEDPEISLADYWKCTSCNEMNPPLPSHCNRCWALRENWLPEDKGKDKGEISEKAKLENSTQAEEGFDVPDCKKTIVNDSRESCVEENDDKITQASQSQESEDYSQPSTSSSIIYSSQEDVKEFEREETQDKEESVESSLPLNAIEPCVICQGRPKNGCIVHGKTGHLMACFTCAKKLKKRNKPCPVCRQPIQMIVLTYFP
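Material: stable MDM2–luciferase fusion reporter cells / Quantity: 2000 cells/well / Dosing: single 5 µM compound dose, 0.2% final DMSO / Buffer or medium: DMEM / Schedule: 4 h cell settling then 2 h compound exposure, 37 °C / Detection: luminescence with SteadyLite reagent, 15 min at room temperature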
E-sel TNF inh: blocks E-selectin expression induced by TNF alpha. HUVEC TNFa-induced E-selectin immunofluorescence, high content. inhibition, % at 2 µM. 120,000 compounds, 0.71% hits;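 active = inhibition above the batch mean plus 3 SD, and confirmed as a hit on visual image review, cut at about 43% in these data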
TNF death inh: inhibitors of TNF-alpha induced necroptosis in Jurkat FADD-/- cells; AID 463075; activation (protection from cell death), % at 10 µM; 220,000 compounds, 0.068% hits; Jurkat FADD-/- TNF necroptosis rescue, ATP luminescence, 24 h; 0 = TNF only, 100 = no-TNF cells;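 active = activation, meaning protection from cell death, of at least 50% relative to plate controls; inactive = activation below 50%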;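 note: necroptosis triggered by 40 ng/mL TNF-alpha added together with compound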
Hits are given with their value.

How did CCN1CCN(Cc2ccc(NC(=O)c3ccc(C)c(NC(=O)N4CCNC4=O)c3)cc2C(F)(F)F)CC1 do in these assays?
HSV augment: inactive; zVAD death inh: inactive; MDM2 E3 inh: inactive; TNF death inh: inactive

What do the screens show for `Cc1ccc(O)c(NC(=S)NC(=O)c2ccc(-c3ccc(Cl)cc3)o2)c1`?
HSV augment: inactive; zVAD death inh: inactive; E-sel TNF inh: 55; TNF death inh: inactive

What do the screens show for `N#Cc1ccc(NC(=O)C2CC(c3ccc(F)cc3)=NO2)cc1` (configuration not stated)?
HSV augment: inactive; zVAD death inh: inactive; MDM2 E3 inh: inactive; E-sel TNF inh: 93; TNF death inh: inactive

Results for COC(C(=O)Nc1ccc(F)c(F)c1)c1ccccc1 (configuration not stated) ?
HSV augment: inactive; zVAD death inh: inactive; E-sel TNF inh: inactive; TNF death inh: 99

What do the screens show for `O=C(CO/N=C/c1ccccc1OC(F)F)NCc1cccs1`?
HSV augment: inactive; zVAD death inh: inactive; MDM2 E3 inh: inactive; E-sel TNF inh: 90; TNF death inh: inactive

How did CN1C(=O)CS/C1=N\NC(=O)COc1cccc2cccnc12 do in these assays?
HSV augment: inactive; zVAD death inh: inactive; MDM2 E3 inh: inactive; E-sel TNF inh: inactive; TNF death inh: inactive

What do the screens show for `CC(=O)N(c1ccccc1)c1nnc(-c2cnc(C)cn2)s1`?
HSV augment: inactive; zVAD death inh: inactive; MDM2 E3 inh: inactive; TNF death inh: 76

How did Cc1c(NC(=O)CN2CCN(c3ccccc3)CC2)c(=O)n(-c2ccccc2)n1C do in these assays?
HSV augment: inactive; zVAD death inh: inactive; MDM2 E3 inh: inactive; E-sel TNF inh: inactive; TNF death inh: inactive

How did c1ccc(CSC2=NNC(c3ccccn3)S2)cc1 (configuration not stated) do in these assays?
HSV augment: inactive; zVAD death inh: inactive; MDM2 E3 inh: 37; TNF death inh: inactive

Results for CCn1cc(CN2CCCC(C(=O)c3ccc(-c4ccccc4)cc3)C2)cn1 (configuration not stated) ?
HSV augment: inactive; zVAD death inh: inactive; TNF death inh: inactive

How did Cc1ccc(-c2nnc(Cc3ccc([N+](=O)[O-])cc3)o2)cc1 do in these assays?
HSV augment: inactive; zVAD death inh: inactive; MDM2 E3 inh: inactive; TNF death inh: inactive

Results for O=C(CSc1c(F)c(F)cc(F)c1F)Nc1ccc(C2SCCS2)cc1 ?
HSV augment: inactive; zVAD death inh: inactive; MDM2 E3 inh: inactive; TNF death inh: inactive

What do the screens show for `CSc1ccc(Cc2ccc(Cl)cc2Cl)nn1`?
HSV augment: inactive; zVAD death inh: inactive; MDM2 E3 inh: inactive; E-sel TNF inh: inactive; TNF death inh: 62

What do the screens show for `Cc1ncsc1C(=O)Nc1nc2c(s1)CC(C)CC2` (configuration not stated)?
HSV augment: inactive; zVAD death inh: inactive; MDM2 E3 inh: inactive; E-sel TNF inh: inactive; TNF death inh: inactive

What do the screens show for `CN(C)c1ccc(/C=C/C=N/Nc2nc(N3CCOCC3)nc(N3CCOCC3)n2)cc1`?
HSV augment: inactive; zVAD death inh: inactive; MDM2 E3 inh: inactive; TNF death inh: inactive

What do the screens show for `CCN1CCN(Cc2ccc(NC(=O)c3cc(NC(=O)c4cncc(-c5ccc(C#N)cc5)c4)cc(OC)c3)cc2C(F)(F)F)CC1`?
HSV augment: inactive; zVAD death inh: 80; MDM2 E3 inh: inactive; TNF death inh: inactive

What do the screens show for `CN1CCN(c2cc(=O)n(C3CCCCC3)c(=O)[nH]2)CC1`?
HSV augment: inactive; zVAD death inh: inactive; MDM2 E3 inh: inactive; TNF death inh: inactive

How did Cc1cc(-c2c(C)[nH]n(-c3ccccc3)c2=O)n(-c2ccccc2)n1 do in these assays?
HSV augment: inactive; zVAD death inh: inactive; MDM2 E3 inh: inactive; E-sel TNF inh: 100; TNF death inh: inactive

What do the screens show for `CCOC(=O)c1sc(=N)n(-c2ccc(OC)cc2)c1C`?
zVAD death inh: inactive; MDM2 E3 inh: inactive; E-sel TNF inh: 64; TNF death inh: inactive

What do the screens show for `COc1ccc(C(=O)NC2=Nc3ccccc3N=C(C)C2c2ccccc2)cc1` (configuration not stated)?
HSV augment: inactive; zVAD death inh: inactive; MDM2 E3 inh: inactive; TNF death inh: inactive

Results for Cn1nc(N)c2c(-c3ccccc3)c(C#N)c(N)nc21 ?
HSV augment: inactive; zVAD death inh: inactive; MDM2 E3 inh: inactive; E-sel TNF inh: inactive; TNF death inh: inactive

What do the screens show for `COc1ccc(CCC(=O)Nc2ccccc2C(F)(F)F)cc1`?
zVAD death inh: inactive; MDM2 E3 inh: inactive; E-sel TNF inh: inactive; TNF death inh: inactive

How did CCn1c(=O)cc(SCC(=O)N2CCOCC2)c2ccccc21 do in these assays?
HSV augment: inactive; zVAD death inh: inactive; MDM2 E3 inh: inactive; E-sel TNF inh: inactive; TNF death inh: inactive

Results for c1ccc(CSc2ncccn2)cc1 ?
HSV augment: inactive; zVAD death inh: inactive; MDM2 E3 inh: inactive; E-sel TNF inh: inactive; TNF death inh: inactive

How did C=CCN(CC=C)C(=O)Nc1cc(Cl)ccc1OC do in these assays?
HSV augment: inactive; zVAD death inh: inactive; MDM2 E3 inh: inactive; E-sel TNF inh: 53; TNF death inh: inactive

Results for O=C(O)CCC(=O)Nc1ccc(Br)c(Cl)c1 ?
HSV augment: inactive; zVAD death inh: inactive; MDM2 E3 inh: inactive; E-sel TNF inh: 75; TNF death inh: inactive

How did Cc1cnc(-c2nnc(N(C)C(=O)c3cccnc3)s2)cn1 do in these assays?
HSV augment: inactive; zVAD death inh: inactive; MDM2 E3 inh: inactive; E-sel TNF inh: inactive; TNF death inh: inactive

What do the screens show for `CN1c2ccccc2C2(C)CCCC3=Cc4cccc([N+](=O)[O-])c4OC312` (configuration not stated)?
HSV augment: inactive; zVAD death inh: inactive; MDM2 E3 inh: inactive; E-sel TNF inh: 69; TNF death inh: inactive

Results for O=C1NC(=O)/C(=C/c2ccccc2Oc2ccc(Cl)cc2)S1 ?
HSV augment: inactive; zVAD death inh: inactive; MDM2 E3 inh: inactive; E-sel TNF inh: inactive; TNF death inh: inactive

What do the screens show for `COc1ccc(C(=O)Nc2ccc(-c3ccc(C)o3)cc2)cc1S(=O)(=O)N1CCOCC1`?
HSV augment: inactive; zVAD death inh: 84; MDM2 E3 inh: inactive; E-sel TNF inh: inactive; TNF death inh: inactive

What do the screens show for `CN(C)S(=O)(=O)c1ccc(Cl)c(NC(=O)COC(=O)/C=C/c2cnc3ccccc3n2)c1`?
HSV augment: inactive; zVAD death inh: inactive; MDM2 E3 inh: inactive; TNF death inh: inactive

Results for O=C(N/N=C1/CCS(=O)(=O)c2ccc(F)cc21)c1ccccn1 ?
HSV augment: inactive; zVAD death inh: inactive; MDM2 E3 inh: inactive; E-sel TNF inh: 81; TNF death inh: inactive

From PubChem
